From ChEMBL document CHEMBL1138867, “Design, synthesis, potency, and cytoselectivity of anticancer agents derived by parallel synthesis from alpha-aminosuberic acid” (J Med Chem, 2006) come the findings set out here.

A value given as a limit tells only on which side of the number the result lay.

Common to all, as to type: functional, cell-based
Experiment [1] deals with MM96L. Kind of experiment: Antiproliferative activity against human MM96L cells. An outline of the steps: (§1)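 Cells cultured in RPMI 1640 with 10% heat-inactivated FCS, 3 mM HEPES, 5% CO2, 37 °C; NFF are primary neonatal foreskin fibroblasts. Cells were seeded at 5 × 10^3/well and left to adhere overnight. They were exposed to compound for 24 h, then the medium was replaced and cells grown a further 72 h. Survival was read by SRB staining at 564 nm, giving IC50.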

For experiment [2], the system named is NFF. Description: Antiproliferative activity against human NFF cells. The method, boiled down: as §1
Experiment [3] deals with SK-MEL-5. Kind of experiment: Antiproliferative activity against human SK-Mel-5 cells. The method, boiled down:
as §1

For experiment [4], the system named is COLO 205. Kind of experiment: Antiproliferative activity against human Colo205 cells. An outline of the steps: as §1
For experiment [5], the system named is C180-13S. Description: Antiproliferative activity against human C180-13S cells. The method, boiled down:
as §1

The nature of experiment [6]: Antiproliferative activity against human H520 cells. The settings on record: NCI-H520. The method, boiled down: as §1
The subject of experiment [7] is SK-MEL-28. Description: Antiproliferative activity against human SK-Mel-28 cells. The method, boiled down:
as §1

Experiment [8] can be described thus: Antiproliferative activity against human JAM cells. An outline of the steps: as §1
Experiment [9] deals with PC-3. Description: Antiproliferative activity against human PC3 cells. The method, boiled down: as §1
Experiment [10] deals with HOP-62. Kind of experiment: Antiproliferative activity against human HOP62 cells. The method, boiled down:
as §1

In experiment [11] the test system is DU-145. Description: Antiproliferative activity against human DU145 cells. An outline of the steps: as §1
Experiment [12] relates to MCF7. Description: Antiproliferative activity against human MCF7 cells. The method, boiled down:
as §1

The subject of experiment [13] is A549. Description: Antiproliferative activity against human A549 cells. An outline of the steps:
as §1

Experiment [14] has as its system HT-29. Kind of experiment: Antiproliferative activity against human HT29 cells. An outline of the steps:
as §1

The subject of experiment [15] is T47D. Description: Antiproliferative activity against human T-47D cells. An outline of the steps:
as §1

In general, IC50 refers to the concentration that gives 50% inhibition. Low readings indicate greater potency, high ones weaker potency.

Regarding `O=C(CCCCC[C@H](NC(=O)OCc1ccccc1)C(=O)NCc1ccncc1)NO`, the IC50 in [1] worked out at 4320 nM; in experiment [2], 23300 nM.
For `O=C(CCCCC[C@H](NC(=O)c1ccc(Br)cc1)C(=O)Nc1ccc(-c2ccccc2)cc1)NO`, the IC50 in experiment [3] amounted to 102 nM; in [1], 70 nM; in experiment [4] it was 272 nM; in [5], 158 nM; in [6], 117 nM; in experiment [7], 168 nM. The half-inhibitory concentration (IC50) in experiment [8] amounted to 182 nM; in experiment [9] it was 531 nM; in experiment [10] it was 261 nM; in experiment [2], 190 nM; in experiment [11], 149 nM; in [12], 149 nM. For the same molecule, the IC50 in experiment [13] turned out to be 335 nM; in experiment [14] it was 307 nM; in [15] it was 197 nM.
Turning to `O=C(CCCCCC(NC(=O)c1ccc([N+](=O)[O-])cc1)C(=O)NCc1ccccc1)NO` (stereo not drawn), the results for the half-maximal inhibitory concentration (IC50) in [1] and in experiment [2] were 6000 nM and 9000 nM, respectively.
Turning to `O=C(CCCCC[C@H](NC(=O)Cc1c[nH]c2ccccc12)C(=O)NCc1ccccc1)NO`, the results for the half-inhibitory concentration (IC50) in [1] and in experiment [2] were 330 nM and more than 2200 nM, respectively.
On to `O=C(CCCCC[C@H](NC(=O)OCc1ccccc1)C(=O)Nc1cccc2cccnc12)NO`, for which the IC50 in experiment [3] amounted to 70 nM; in [1] it was 43 nM; in [4], 122 nM; in [5] it was 124 nM; in experiment [6] it was 118 nM; in [7] it was 146 nM. The IC50 was found to be 194 nM in experiment [8]; 528 nM in experiment [9]; 226 nM in experiment [10]; 452 nM in experiment [2]; 131 nM in experiment [11]; 122 nM in experiment [12]. The IC50 in [13] came out at 248 nM; in [14], 334 nM; in experiment [15], 93 nM.
On to `O=C(CCCCC[C@H](NC(=O)OCc1ccccc1)C(=O)NC1CCCc2ccccc21)NO` (stereo partly drawn), for which the IC50 in experiment [1] and in experiment [2] was 1700 nM in each case.
Take `CN(C)c1ccc(C(=O)NC(CCCCCC(=O)NO)C(=O)NC2CCCc3ccccc32)cc1` (stereo not drawn): the IC50 in experiment [1] amounted to 300 nM; in [2], 1810 nM.
For the molecule `O=C(CCCCCC(NC(=O)c1ccco1)C(=O)NCc1ccccc1)NO` (stereo not drawn), the IC50 came to 200 nM in experiment [1] and 4600 nM in experiment [2].
Turning to `O=C(CCCCCC(NC(=O)c1cccnc1)C(=O)NCc1ccccc1)NO` (stereo not drawn), the results for the IC50 in [1] and in [2] were 9500 nM and 24000 nM, respectively.
As for `O=C(CCCCC[C@H](NC(=O)OCc1ccccc1)C(=O)NCc1ccccc1)NO`, the IC50 in experiment [1] and in [2] was 1520 nM each time.
Turning to `O=C(CCCCC[C@H](NC(=O)C12CC3CC(CC(C3)C1)C2)C(=O)NCc1ccccc1)NO`, the IC50 in [1] was 3950 nM; in experiment [2], 7130 nM.
Consider `O=C(CCCCC[C@H](NC(=O)c1cc2ccccc2[nH]1)C(=O)NCc1ccccc1)NO`, for which the half-inhibitory concentration (IC50) was 250 nM in [1] and 1260 nM in experiment [2].
Turning to `O=C(CCCCC[C@H](NC(=O)Cc1ccc(-c2ccccc2)cc1)C(=O)NCc1ccccc1)NO`, the half-maximal inhibitory concentration (IC50) in [1] came out at 2360 nM; in [2], 5130 nM.
For `O=C(CCCCC[C@H](NC(=O)c1cccs1)C(=O)NCc1ccccc1)NO` the same measures were 890 nM and 5200 nM.
Turning to `O=C(CCCCC[C@H](NC(=O)c1ccc(Br)cc1)C(=O)NCc1ccncc1)NO`, the results for the IC50 in experiment [1] and in [2] were 830 nM and 5240 nM, respectively.
As for `CC(C)COC(=O)N[C@@H](CCCCCC(=O)NO)C(=O)Nc1cccc2cccnc12`, the IC50 in [3] stood at 100 nM; in experiment [1], 23 nM; in experiment [4], 395 nM; in experiment [5] it was 149 nM; in [6], 129 nM; in experiment [7] it was 170 nM. For the same molecule, the 50% inhibitory concentration (IC50) in experiment [8] turned out to be 221 nM; in [9] it was 651 nM; in experiment [10] it was 267 nM; in [2], 81 nM; in experiment [11], 130 nM; in [12] it was 138 nM. Besides, the figures for the half-maximal inhibitory concentration (IC50) in experiment [13], in experiment [14] and in experiment [15] were 291 nM, 360 nM and 198 nM, respectively.
For `O=C(CCCCC[C@H](NC(=O)OCc1ccccc1)C(=O)Nc1ccc(-c2ccccc2)cc1)NO`, the IC50 was 330 nM in experiment [1] and 2200 nM in experiment [2].
Consider `CN(C)c1ccc(C(=O)N[C@@H](CCCCCC(=O)NO)C(=O)NC2(Cc3ccccc3)CCCC2)cc1`, for which the IC50 in [1] is 900 nM; in experiment [2] it was 3000 nM.
Regarding `O=C(CCCCC[C@H](NC(=O)OCC1c2ccccc2-c2ccccc21)C(=O)NCc1ccccc1)NO`, the IC50 came to 3200 nM in experiment [1] and 5370 nM in [2].
Turning to `CN(C)c1ccc(C(=O)N[C@H](CCCCCC(=O)NO)C(=O)NCc2ccccc2)cc1`, the values for the IC50 in experiment [1] and in experiment [2] were 160 nM and 1000 nM, respectively.
For `O=C(CCCCC[C@H](NC(=O)c1ccc(C(F)(F)F)cc1)C(=O)NCc1ccccc1)NO`, in that order: 660 nM and 1610 nM.
As for `O=C(/C=C/c1c[nH]c2ccccc12)N[C@@H](CCCCCC(=O)NO)C(=O)NCc1ccccc1`, the figures for the IC50 in experiment [1] and in experiment [2] were 3240 nM and 10400 nM, respectively.
For the molecule `CN(C)c1ccc(NC(=O)[C@H](CCCCCC(=O)NO)NC(=O)/C=C/c2ccccc2)cc1`, the figures for the IC50 in [1] and in experiment [2] were 160 nM and 240 nM, respectively.
In the case of `O=C(CCCCC[C@H](NC(=O)c1ccc(C(F)(F)F)cc1)C(=O)Nc1cccc2cccnc12)NO`, the IC50 in experiment [1] was determined as 258 nM; in [2], 696 nM.
For `CN(C)c1ccc(NC(=O)[C@H](CCCCCC(=O)NO)NC(=O)c2ccc(C(F)(F)F)cc2)cc1`, the half-inhibitory concentration (IC50) in experiment [1] worked out at 220 nM; in experiment [2], 400 nM.
Take `O=C(CCCCC[C@H](NC(=O)c1cc2c(O)cccc2[nH]1)C(=O)NCc1ccccc1)NO`: the IC50 is 330 nM in [1] and 2210 nM in experiment [2].
Take `O=C(CCCCC[C@H](NC(=O)c1cc2ccccc2[nH]1)C(=O)NC1(Cc2ccccc2)CCCC1)NO`: the figures for the IC50 in [1] and in [2] were 900 nM and 1600 nM, respectively.
Consider `O=C(CCCCC[C@H](NC(=O)c1ccc(Br)cc1)C(=O)NCc1ccccc1)NO`, for which the half-maximal inhibitory concentration (IC50) in experiment [1] came out at 1990 nM; in experiment [2] it was 5860 nM.
For `CN(C)c1ccc(C(=O)N[C@@H](CCCCCC(=O)NO)C(=O)NCc2ccccn2)cc1`, in that order: 3600 nM and 33000 nM.
For `CC(C)CCNC(=O)C(CCCCCC(=O)NO)NC(=O)c1ccco1` (stereo not drawn), the IC50 turned out to be 1500 nM in experiment [1] and 4400 nM in experiment [2].
In the case of `O=C(CCCCC[C@H](NC(=O)c1cc2c(Br)cccc2[nH]1)C(=O)NCc1ccccc1)NO`, the figures for the half-inhibitory concentration (IC50) in experiment [1] and in [2] were 490 nM and 1940 nM, respectively.
As to `O=C(CCCCC[C@H](NC(=O)c1ccc(Br)cc1)C(=O)NCc1ccccn1)NO`, the half-inhibitory concentration (IC50) is 1150 nM in experiment [1] and 2090 nM in experiment [2].
Turning to `COc1ccc(CCNC(=O)C(CCCCCC(=O)NO)NC(=O)c2ccco2)cc1` (stereo not drawn), the IC50 was 970 nM in experiment [1] and 1300 nM in [2].
Turning to `CC(C)CCNC(=O)C(CCCCCC(=O)NO)NC(=O)c1cccnc1` (stereo not drawn), the values for the IC50 in [1] and in [2] were 9000 nM and 12000 nM, respectively.
On to `CN(C)c1ccc(NC(=O)[C@H](CCCCCC(=O)NO)NC(=O)OCc2ccccc2)cc1`, for which the concentration for half-maximal inhibition (IC50) in experiment [1] turned out to be 610 nM; in [2], 650 nM.
On to `O=C(/C=C/c1ccccc1)N[C@@H](CCCCCC(=O)NO)C(=O)NCc1ccccc1`, for which the half-maximal inhibitory concentration (IC50) in experiment [1] worked out at 460 nM; in [2], 4010 nM.
As for `O=C(/C=C/c1ccccc1)N[C@@H](CCCCCC(=O)NO)C(=O)Nc1cccc2cccnc12`, the half-inhibitory concentration (IC50) in experiment [3] stood at 29 nM; in [1], 21 nM; in experiment [4], 141 nM; in experiment [5], 28 nM; in [6], 27 nM; in experiment [7], 37 nM. For the same molecule, the 50% inhibitory concentration (IC50) in experiment [8] was 49 nM; in experiment [9], 109 nM; in experiment [10] it was 65 nM; in experiment [2], 1240 nM; in experiment [11], 30 nM; in [12] it was 17 nM. For the same molecule, the results for the concentration for half-maximal inhibition (IC50) in experiment [13], in [14] and in experiment [15] were 73 nM, 99 nM and 20 nM, respectively.
Take `O=C(CCCCC[C@H](NC(=O)CCCc1c[nH]c2ccccc12)C(=O)NCc1ccccc1)NO`: the IC50 was found to be 1850 nM in experiment [1] and 7030 nM in [2].
With `CN(C)c1ccc(C(=O)N[C@@H](CCCCCC(=O)NO)C(=O)Nc2cccc3cccnc23)cc1`, the IC50 in experiment [3] worked out at 32 nM; in [1], 20 nM; in [4], 223 nM; in [5] it was 65 nM; in experiment [6] it was 63 nM; in [7], 73 nM. Moreover, the IC50 in experiment [8] was determined as 85 nM; in experiment [9], 220 nM; in experiment [10] it was 137 nM; in experiment [2], 570 nM; in experiment [11], 61 nM; in [12], 35 nM. For the same molecule, the values for the IC50 in [13], in experiment [14] and in [15] were 148 nM, 178 nM and 45 nM, respectively.
